Source: PubChem BioAssay (several laboratories)
m5-HT2A agonist – mouse Htr2a agonists via beta-arrestin recruitment, primary screen, cell-based, luminescence. 5-hydroxytryptamine receptor 2A (Mus musculus), P35363. CHO-K1 mHTR2A beta-arrestin complementation; percent of 30 µM serotonin response. activation, % at 7.6 µM. 0.66% of 360,000 active. AID 624169, 2012;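 active = activation above a run cutoff, the mean activation of all tested compounds plus 3 SD, cut at about 14% in these data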
MC4R antag cAMP – MC4R antagonists of cAMP signaling, primary screen, cell-based, TR-FRET, antagonist arm of biased-ligand search; 0.48% of 360,000 active; MC4R-expressing cells, MTII-stimulated cAMP, LANCE TR-FRET; Melanocortin receptor 4 (Homo sapiens), P32245; inhibition, % at 6.5 µM;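 active = inhibition above its plate's cutoff, the mean of tested wells on that plate plus 3 SD, cut at about 29% in these data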
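Material: U2OS-MC4R stable cell line | Reagent: Melanotan II challenge after compound preincubation | Doses: One concentration, 6.5 µM nominal | Incubation: 30-min compound preincubation, 1-h Melanotan II challenge, 1-h detection, room temperature | Signal: TR-FRET cAMP assay | Replicates: One well per compound, no replicates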
MIN6 prolif-1 – inducers of MIN6 beta-cell proliferation, primary screen, ATP luminescence, uHTS | MIN6 cells proliferation, ATPlite luminescence, 48 h; cells starved in 0.2% serum; 100% = growth in 10% serum | proliferation, % at 10 µM | 0.29% of 330,000 active | AID 2380, 2010;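 active = compounds whose signal lies at least 3.5 SD above the mean of all wells on their plate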
TMEM16A inh – TMEM16A chloride channel inhibitors, primary screen, cell-based, HTS. 1.2% of 310,000 active. normalized B-score (activity score, 25-100; higher = stronger inhibition) at 10 µM. HEK293 TMEM16A/YFP iodide influx fluorescence, ionomycin. Anoctamin-1 (Mus musculus), Q8BHY3;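 active = ratio plate-corrected score three or more library SD toward inhibition, starting fluorescence score within five deviations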;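 note: score derived from kinetic fluorescence span divided by baseline fluorescence per well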
Target sequence (Q8BHY3 whole entry, looked up): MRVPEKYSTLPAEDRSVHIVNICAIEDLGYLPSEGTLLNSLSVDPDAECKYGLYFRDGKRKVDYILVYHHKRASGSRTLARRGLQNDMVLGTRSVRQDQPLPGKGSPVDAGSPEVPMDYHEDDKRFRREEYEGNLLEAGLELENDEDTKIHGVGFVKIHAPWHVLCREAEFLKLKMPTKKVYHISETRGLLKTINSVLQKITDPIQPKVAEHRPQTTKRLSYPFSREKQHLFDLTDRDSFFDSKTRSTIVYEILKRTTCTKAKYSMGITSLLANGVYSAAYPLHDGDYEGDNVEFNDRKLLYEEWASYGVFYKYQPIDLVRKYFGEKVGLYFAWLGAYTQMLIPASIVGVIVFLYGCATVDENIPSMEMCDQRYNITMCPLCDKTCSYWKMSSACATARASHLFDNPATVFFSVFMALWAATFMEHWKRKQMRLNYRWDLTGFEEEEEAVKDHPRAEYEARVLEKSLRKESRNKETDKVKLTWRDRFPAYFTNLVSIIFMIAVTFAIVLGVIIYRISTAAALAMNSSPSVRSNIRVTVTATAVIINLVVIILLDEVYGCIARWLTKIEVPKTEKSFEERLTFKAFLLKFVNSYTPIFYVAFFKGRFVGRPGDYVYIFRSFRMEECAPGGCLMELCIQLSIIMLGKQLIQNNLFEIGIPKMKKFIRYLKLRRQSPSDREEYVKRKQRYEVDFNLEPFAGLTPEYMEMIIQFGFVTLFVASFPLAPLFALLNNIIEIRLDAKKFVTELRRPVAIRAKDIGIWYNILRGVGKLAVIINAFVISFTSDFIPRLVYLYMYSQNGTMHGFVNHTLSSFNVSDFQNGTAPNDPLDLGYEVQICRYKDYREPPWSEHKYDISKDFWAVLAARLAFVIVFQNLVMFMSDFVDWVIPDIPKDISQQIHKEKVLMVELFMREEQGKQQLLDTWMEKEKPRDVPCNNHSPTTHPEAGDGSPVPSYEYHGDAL
ANO1 activ – TMEM16A chloride channel activators or potentiators, primary screen, cell-based, HTS | 0.3% of 340,000 active | HEK293 TMEM16A/YFP-H148Q/I152L, iodide quench fluorescence; stronger effect = lower value | B-score at 10 µM;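 active = fluorescence-ratio B-score plate-corrected deviation score at least 3 library SD below zero, with starting fluorescence score within 5 deviations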;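 note: channel opened by trigger with iodide after compound preincubation; score built on the fluorescence ratio of max minus min over baseline; more negative score means more quench and so TMEM16A activation or potentiation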
MC4R ag barr – MC4R agonists recruiting beta-arrestin, primary screen, cell-based, luminescence, agonist arm of biased-ligand search; AID 540308, 2011; 0.98% of 360,000 active; activation, % at 8.9 µM; U2OS MC4R beta-arrestin complementation; percent of melanotan II response, DMSO zero; Melanocortin receptor 4 (Homo sapiens), P32245;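 active = activation above a per-plate cutoff, the mean activation of sample wells on that plate plus 3 SD, cut at about 8% in these data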
MIN6 prolif-2 – inducers of beta-cell proliferation in MIN6, confirmation, MIN6 cells, mouse; 920 tested, under 10 active; shares compounds with MIN6 prolif-1; proliferation increase, % at 50 µM; ATPlite luminescence, 48 h; cells kept in 0.2% serum; scaled between 0.2% and 10% serum;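 active = proliferation increase above 40% at any of the four tested concentrations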
Large screens that a line does not name were inactive (follow-up assays come after a bar, where shown). An excerpt weighted towards active compounds, which were near 3.4% of everything screened.

CCCN1CCC(C)(C(=O)Nc2cccc(OC(C)C)c2)C1 (stereo unspecified)	none (no result: MIN6 prolif-1, TMEM16A inh, ANO1 activ)
Cc1cccc([C@@H]2[C@@H]3C(=O)N(Cc4ccccc4)C(=O)[C@@H]3[C@]3(CC(C)C)C(=O)N(c4cccc(F)c4)C(=O)N23)c1	none
Cc1cc(C)c(C)c(S(=O)(=O)Nc2ccccc2C(=O)NCCCN2CCOCC2)c1C	MIN6 prolif-1 8.2 | MIN6 prolif-2 inactive
COc1cc(C)ccc1OCC(=O)OCC(=O)c1[nH]c(C)c(C(C)=O)c1C	none (no result: TMEM16A inh)
O=CNc1c(Br)cc2c(c1Br)Cc1cc(Br)ccc1-2	none (no result: MIN6 prolif-1, TMEM16A inh)
O=C(NCCCN1CCCC1=O)C(=O)NCC1OCCN1S(=O)(=O)c1cc(F)ccc1F (stereo unspecified)	none (no result: MIN6 prolif-1, TMEM16A inh, ANO1 activ)
Cc1ccccc1S(=O)(=O)N1CCN(c2ccc3c(c2)C2CC3CCN2C(=O)OCc2ccccc2)CC1 (stereo unspecified)	none (no result: MC4R antag cAMP, MIN6 prolif-1, TMEM16A inh, ANO1 activ, MC4R ag barr)
O=C(Nc1ccc2nsnc2c1)c1cccs1	none
CCOC(=O)C1=C(COC(=O)/C=C/c2ccccc2F)NC(=O)NC1C (stereo unspecified)	MIN6 prolif-1 12 | MIN6 prolif-2 inactive
CC(C)NC(=O)N(C)C[C@H]1Oc2ncc(Br)cc2C(=O)N([C@H](C)CO)C[C@@H]1C	none (no result: MIN6 prolif-1, TMEM16A inh, ANO1 activ)
O=c1oc(CCCO)cc2ccc(/C=C/c3cccc([N+](=O)[O-])c3)cc12	none (no result: TMEM16A inh)
O=C(CSc1nc2nc(-c3cccs3)cc(C(F)(F)F)c2c(=O)[nH]1)Nc1ccc(F)c(F)c1	TMEM16A inh 25
CCOC(=O)C1=C(COC(=O)/C=C/c2ccccc2)NC(=O)NC1C (stereo unspecified)	MIN6 prolif-1 12 | MIN6 prolif-2 inactive
COc1ccccc1NS(=O)(=O)c1cc(C(=O)N2CCCC2)ccc1F	none (no result: TMEM16A inh)
Oc1ccccc1-c1nc(N2CCCC2)c2ccccc2n1	MIN6 prolif-1 7.0 | MIN6 prolif-2 inactive
Cc1ccc(S(=O)(=O)N2CCOC23CCN(C(=O)c2ccccc2Br)CC3)cc1	MIN6 prolif-1 13 | MIN6 prolif-2 inactive
Cc1cc(C)cc(CC(=O)N2CCC2(C)C(=O)NS(=O)(=O)c2cccc(F)c2)c1 (stereo unspecified)	none (no result: MIN6 prolif-1, TMEM16A inh, ANO1 activ)
COc1cccc(NC(=O)CN(C)C(=O)Cn2c(=O)oc3ccccc32)c1	none
COc1cc(/C=N/NS(=O)(=O)c2ccc3ccccc3c2)ccc1OCCN1CCOCC1	MIN6 prolif-1 0.0 | MIN6 prolif-2 inactive
O=C(CSc1nc(C(F)(F)F)cc(=O)[nH]1)N1CCC(Cc2ccccc2)CC1	none
CCOC(=O)C1CCN(C(=O)C2(NC(=O)Nc3ccc(F)cc3F)CCCCC2)CC1	MIN6 prolif-1 7.6 | MIN6 prolif-2 inactive
CC(C)NC(=O)C1(C)CN(S(C)(=O)=O)CC(=O)N1CCc1ccccc1 (stereo unspecified)	none (no result: MC4R antag cAMP, MIN6 prolif-1, TMEM16A inh, ANO1 activ, MC4R ag barr)
C=CCNC(=O)c1onc(CSc2ccccc2CC)c1C(=O)O	MIN6 prolif-1 12 | MIN6 prolif-2 inactive
CCNC(=S)Nc1cc(C)ccn1	MIN6 prolif-1 0.0 | MIN6 prolif-2 inactive
CC(=O)OCC(C)n1[nH]c2ccccc2c1=O (stereo unspecified)	none (no result: MC4R antag cAMP, MIN6 prolif-1, TMEM16A inh, ANO1 activ, MC4R ag barr)
COCCNC(=S)NN(c1ccccc1)c1ccccc1	MIN6 prolif-1 9.0 | MIN6 prolif-2 inactive
COc1ccccc1Nc1ccncc1[N+](=O)[O-]	MIN6 prolif-1 8.1 | MIN6 prolif-2 inactive
COc1ccc(Cn2c(C3CC3)nc3ccc(NC(=O)c4ccco4)cc3c2=O)cc1	MIN6 prolif-1 5.5 | MIN6 prolif-2 inactive
O=C(NC1CCCC1)C1CCCN(S(=O)(=O)c2cccc3cccnc23)C1 (stereo unspecified)	MIN6 prolif-1 9.5 | MIN6 prolif-2 inactive
O=C(NC1CCCCC1)C1CCC(=O)N(C2CC2)C1 (stereo unspecified)	MIN6 prolif-1 11 | MIN6 prolif-2 inactive
CC(C)(C)c1cc[n+](-c2[nH]c(=O)sc2/C=N/N=C(\[O-])c2cccnc2)cc1	none
CCN1C(=O)/C(=C2/SC(C)=C(C)N2CC)SC1=S	MIN6 prolif-1 7.5 | MIN6 prolif-2 inactive
C[C@H]1CN([C@@H](C)CO)C(=O)c2cc(NC(=O)C3CCCCC3)ccc2O[C@H]1CN(C)C(=O)Nc1ccc2c(c1)OCO2	none (no result: TMEM16A inh)
Cn1c(=O)c(Cc2ccccc2)c(O)c2ccccc21	none
COc1cccc(/C=N/NC(=O)CO/N=C(\C)c2cccs2)c1OC	MIN6 prolif-1 4.6 | MIN6 prolif-2 inactive
COc1ccccc1CNC(=O)CSc1ccc(-c2cccs2)nn1	MIN6 prolif-1 7.8 | MIN6 prolif-2 inactive
c1cc(C2OCCO2)cs1	none (no result: MIN6 prolif-1, TMEM16A inh, ANO1 activ)
CC(=O)c1nn(-c2cccc(Br)c2)cc1C(=O)c1ccccc1	MC4R ag barr 9.4
Cc1ccc(O)c(O)c1	none (no result: m5-HT2A agonist, MC4R antag cAMP, ANO1 activ, MC4R ag barr)
CC(=O)Nc1ccc(NC(=O)c2ccco2)cc1	none
N/C(=N\OC(=O)CCCc1ccccc1)c1ccccc1Cl	none
CC(=O)Nc1ccc(S(=O)(=O)NC(=O)C23CC4CC(CC(C4)C2)C3)cc1	MIN6 prolif-1 7.5 | MIN6 prolif-2 inactive
CC(OC(=O)c1cc2sccc2n1C)C(=O)NCc1cccs1 (stereo unspecified)	none
CCC(C)Sc1nc2c(cnn2-c2ccc(C)cc2)c(=O)[nH]1 (stereo unspecified)	MIN6 prolif-1 9.6 | MIN6 prolif-2 inactive
COc1ccccc1N(CC(=O)NCCSc1ccccn1)S(=O)(=O)c1ccccc1	MIN6 prolif-1 19 | MIN6 prolif-2 inactive
C=CC[n+]1c(-c2ccc(OC)c(OC)c2)csc1NNC(=O)Nc1ccccc1	TMEM16A inh 100
FC(F)(F)c1nc2nncn2c2c1CCCCC2	MIN6 prolif-1 7.4 | MIN6 prolif-2 inactive
COc1cccc(-n2nc(C(C)=O)c(C#N)c2-c2ccco2)c1	MIN6 prolif-1 9.4 | MIN6 prolif-2 inactive
CCOC(=O)C1=C(COC(=O)c2sccc2C)NC(=O)NC1C (stereo unspecified)	MIN6 prolif-1 11 (no result: TMEM16A inh) | MIN6 prolif-2 inactive
CCN(CC)C(=O)Oc1cc(COC)nc(-c2ccccc2)n1	MIN6 prolif-1 5.3 | MIN6 prolif-2 inactive
O=c1[nH]c(=S)[nH]cc1Oc1ccccc1	none (no result: MIN6 prolif-1, TMEM16A inh)
